According to ChEMBL document CHEMBL5303300, “EUbOPEN Chemogenomics Library - Multiplex” (2023):
Values joined by “and” are separate entries in the source; they are usually repeats but may differ in a detail not shown here. Equal values may be shown once.

Tested on: HEK-293T
Test: Multiplex assay against HEK293T
Type: toxicity, cell-based
Settings: human, number of replicates 2
Method in brief: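 Values for tubulin, mitochondrial-mass and membrane-permeability phenotypes are per cents of cells with healthy nuclei. These cells were identified by CellPathfinder machine-learning gating of live cells that had been stained at seeding with Hoechst33342, BioTracker Green Microtubule Cytoskeleton Dye, MitoTracker Red and Annexin V Alexa Fluor 680 and imaged on a CQ1 microscope at 37°C and 5% CO2 after compound addition. The gating first set Hoechst high-intensity objects apart from normal cells, then split normal cells into healthy, pyknosed or fragmented nuclei, and pyknosed cells into mitotic or apoptotic.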

[1] = 12 h, 1 µM, compound concentration 1 uM
[2] = 12 h, 10 µM, compound concentration 10 uM
[3] = 24 h, 1 µM, compound concentration 1 uM
[4] = 24 h, 10 µM, compound concentration 10 uM
[5] = 48 h, 1 µM, compound concentration 1 uM
[6] = 48 h, 10 µM, compound concentration 10 uM

CCc1cnn2c(NCc3ccc[n+]([O-])c3)cc(N3CCCCC3CCO)nc12 (stereo unspecified)
Population Apoptotic (%) [1]: 70% and 62% | Population Fragmented Nuclei (%) [1]: 3% and 2% | Population Healthy Nuclei (%) [1]: 83% and 90% | Population Hoechst High Intensity Objects (%) [1]: 9% and 7% | Population Membrane Permeable-Phenotype (%) [1]: 0% and 1% | Population Mitochondria Different-Phenotype (%) [1]: 47% and 51% | Population Mitotic Cells (%) [1]: 29% and 37% | Population Normal (%) [1]: 90% and 92% | Population Pyknosed Nuclei (%) [1]: 12% and 7% | Population Tubulin-Different-Phenotype (%) [1]: 70% and 75% | Total Cell Count [1]: 349 and 339 | Population Apoptotic (%) [2]: 52% and 86% | Population Fragmented Nuclei (%) [2]: 3% | Population Healthy Nuclei (%) [2]: 89% and 90% | Population Hoechst High Intensity Objects (%) [2]: 13% | Population Membrane Permeable-Phenotype (%) [2]: 2% and 1% | Population Mitochondria Different-Phenotype (%) [2]: 59% and 57% | Population Normal (%) [2]: 86% | Population Pyknosed Nuclei (%) [2]: 7% and 6% | Population Tubulin-Different-Phenotype (%) [2]: 86% | Total Cell Count [2]: 345 and 378 | Population Apoptotic (%) [3]: 74% and 68% | Population Fragmented Nuclei (%) [3]: 3% and 2% | Population Healthy Nuclei (%) [3]: 86% | Population Hoechst High Intensity Objects (%) [3]: 10% and 11% | Population Membrane Permeable-Phenotype (%) [3]: 1% and 0% | Population Mitochondria Different-Phenotype (%) [3]: 60% and 52% | Population Mitotic Cells (%) [3]: 25% and 31% | Population Normal (%) [3]: 89% and 88% | Population Pyknosed Nuclei (%) [3]: 10% and 11% | Population Tubulin-Different-Phenotype (%) [3]: 70% and 67% | Total Cell Count [3]: 295 and 327 | Population Apoptotic (%) [4]: 47% and 79% | Population Fragmented Nuclei (%) [4]: 4% and 3% | Population Healthy Nuclei (%) [4]: 88% | Population Hoechst High Intensity Objects (%) [4]: 18% and 17% | Population Membrane Permeable-Phenotype (%) [4]: 0% | Population Mitochondria Different-Phenotype (%) [4]: 70% and 67% | Population Mitotic Cells (%) [4]: 52% and 20% | Population Normal (%) [4]: 81% and 82% | Population Pyknosed Nuclei (%) [4]: 6% and 8% | Population Tubulin-Different-Phenotype (%) [4]: 83% and 85% | Total Cell Count [4]: 300 and 355 | Population Apoptotic (%) [5]: 68% and 80% | Population Fragmented Nuclei (%) [5]: 4% and 3% | Population Healthy Nuclei (%) [5]: 85% and 80% | Population Hoechst High Intensity Objects (%) [5]: 11% and 13% | Population Membrane Permeable-Phenotype (%) [5]: 0% | Population Mitochondria Different-Phenotype (%) [5]: 71% and 75% | Population Mitotic Cells (%) [5]: 32% and 19% | Population Normal (%) [5]: 88% and 86% | Population Pyknosed Nuclei (%) [5]: 10% and 16% | Population Tubulin-Different-Phenotype (%) [5]: 74% and 67% | Total Cell Count [5]: 268 and 257 | Population Apoptotic (%) [6]: 43% and 68% | Population Fragmented Nuclei (%) [6]: 1% and 5% | Population Healthy Nuclei (%) [6]: 91% and 87% | Population Hoechst High Intensity Objects (%) [6]: 19% and 20% | Population Membrane Permeable-Phenotype (%) [6]: 1% and 0% | Population Mitochondria Different-Phenotype (%) [6]: 74% and 73% | Population Mitotic Cells (%) [6]: 56% and 31% | Population Normal (%) [6]: 80% and 79% | Population Pyknosed Nuclei (%) [6]: 6% and 7% | Population Tubulin-Different-Phenotype (%) [6]: 83% | Total Cell Count [6]: 292 and 309

CS(=O)(=O)c1ccc(C(=O)Nc2cccc(COc3ccc(Br)cc3CN[C@H]3CCC[C@@H]3O)c2)c(Cl)c1.O=CO
Population Apoptotic (%) [1]: 63% and 58% | Population Healthy Nuclei (%) [1]: 76% and 80% | Population Mitotic Cells (%) [1]: 36% and 41% | Population Normal (%) [1]: 91% and 92% | Total Cell Count [1]: 550 and 522 | Population Apoptotic (%) [2]: 66% and 59% | Population Healthy Nuclei (%) [2]: 84% and 88% | Population Mitotic Cells (%) [2]: 33% and 40% | Population Normal (%) [2]: 91% and 90% | Total Cell Count [2]: 631 and 603 | Population Apoptotic (%) [3]: 55% and 58% | Population Healthy Nuclei (%) [3]: 80% and 83% | Population Mitotic Cells (%) [3]: 44% and 41% | Population Normal (%) [3]: 90% | Total Cell Count [3]: 792 and 800 | Population Apoptotic (%) [4]: 60% and 67% | Population Healthy Nuclei (%) [4]: 85% and 79% | Population Mitotic Cells (%) [4]: 39% and 32% | Population Normal (%) [4]: 91% and 87% | Total Cell Count [4]: 623 and 546 | Population Apoptotic (%) [5]: 20% and 29% | Population Healthy Nuclei (%) [5]: 86% and 87% | Population Mitotic Cells (%) [5]: 79% and 70% | Population Normal (%) [5]: 91% and 92% | Total Cell Count [5]: 1777 and 1587 | Population Apoptotic (%) [6]: 60% and 78% | Population Healthy Nuclei (%) [6]: 86% and 80% | Population Mitotic Cells (%) [6]: 40% and 21% | Population Normal (%) [6]: 89% and 90% | Total Cell Count [6]: 671 and 634

CCn1c(-c2nonc2N)nc2cncc(C(=O)N3CC[C@H](N)C3)c21.Cl
Population Apoptotic (%) [1]: 31% and 33% | Population Fragmented Nuclei (%) [1]: 2% | Population Healthy Nuclei (%) [1]: 81% and 83% | Population Hoechst High Intensity Objects (%) [1]: 7% and 5% | Population Membrane Permeable-Phenotype (%) [1]: 4% and 1% | Population Mitochondria Different-Phenotype (%) [1]: 10% and 8% | Population Mitotic Cells (%) [1]: 68% and 66% | Population Normal (%) [1]: 92% and 94% | Population Pyknosed Nuclei (%) [1]: 16% and 14% | Population Tubulin-Different-Phenotype (%) [1]: 33% and 38% | Total Cell Count [1]: 694 and 685 | Population Apoptotic (%) [2]: 21% and 43% | Population Fragmented Nuclei (%) [2]: 2% | Population Healthy Nuclei (%) [2]: 84% and 78% | Population Hoechst High Intensity Objects (%) [2]: 5% and 4% | Population Membrane Permeable-Phenotype (%) [2]: 1% and 0% | Population Mitochondria Different-Phenotype (%) [2]: 12% and 15% | Population Mitotic Cells (%) [2]: 78% and 56% | Population Normal (%) [2]: 94% and 95% | Population Pyknosed Nuclei (%) [2]: 13% and 19% | Population Tubulin-Different-Phenotype (%) [2]: 38% and 31% | Total Cell Count [2]: 716 and 454 | Population Apoptotic (%) [3]: 46% and 37% | Population Fragmented Nuclei (%) [3]: 3% | Population Healthy Nuclei (%) [3]: 84% and 86% | Population Hoechst High Intensity Objects (%) [3]: 6% and 5% | Population Membrane Permeable-Phenotype (%) [3]: 2% | Population Mitochondria Different-Phenotype (%) [3]: 2% and 3% | Population Mitotic Cells (%) [3]: 53% and 62% | Population Normal (%) [3]: 93% and 94% | Population Pyknosed Nuclei (%) [3]: 11% and 9% | Population Tubulin-Different-Phenotype (%) [3]: 12% and 20% | Total Cell Count [3]: 994 and 875 | Population Apoptotic (%) [4]: 30% and 53% | Population Fragmented Nuclei (%) [4]: 2% and 1% | Population Healthy Nuclei (%) [4]: 86% and 79% | Population Hoechst High Intensity Objects (%) [4]: 8% and 7% | Population Membrane Permeable-Phenotype (%) [4]: 1% | Population Mitochondria Different-Phenotype (%) [4]: 12% and 16% | Population Mitotic Cells (%) [4]: 69% and 46% | Population Normal (%) [4]: 91% and 92% | Population Pyknosed Nuclei (%) [4]: 10% and 18% | Population Tubulin-Different-Phenotype (%) [4]: 36% and 34% | Total Cell Count [4]: 751 and 447 | Population Apoptotic (%) [5]: 9% and 19% | Population Fragmented Nuclei (%) [5]: 9% and 8% | Population Healthy Nuclei (%) [5]: 86% and 87% | Population Hoechst High Intensity Objects (%) [5]: 10% and 9% | Population Membrane Permeable-Phenotype (%) [5]: 3% | Population Mitochondria Different-Phenotype (%) [5]: 0% | Population Mitotic Cells (%) [5]: 90% and 80% | Population Normal (%) [5]: 89% and 90% | Population Pyknosed Nuclei (%) [5]: 3% and 4% | Population Tubulin-Different-Phenotype (%) [5]: 11% and 10% | Total Cell Count [5]: 1942 and 1388 | Population Apoptotic (%) [6]: 51% and 57% | Population Fragmented Nuclei (%) [6]: 7% and 3% | Population Healthy Nuclei (%) [6]: 87% and 84% | Population Hoechst High Intensity Objects (%) [6]: 11% | Population Membrane Permeable-Phenotype (%) [6]: 2% and 1% | Population Mitochondria Different-Phenotype (%) [6]: 4% and 7% | Population Mitotic Cells (%) [6]: 48% and 42% | Population Normal (%) [6]: 88% | Population Pyknosed Nuclei (%) [6]: 5% and 12% | Population Tubulin-Different-Phenotype (%) [6]: 28% and 30% | Total Cell Count [6]: 917 and 468
